Experimental data as given in the array DNA melting data of Ke et al. (doi:10.1101/2024.01.08.574731).

Tests used:
[1] = melting temperature; fluorescence melt of hairpins on a sequencing array, two-state fit, raised by 9.35 °C to match UV melts; settings: sodium 0.088 M
Outline: (§1)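 To match UV melts, fitted temperatures were raised by 9.35 °C. These fits were bootstrapped two-state models that gave melting temperature and folding enthalpy, combined by inverse variance over four replicates. The input was normalised Cy3 fluorescence of library hairpins with annealed Cy3 and quencher oligos on a sequenced MiSeq flow cell, imaged in 50 mM Na-HEPES pH 8.0, 25 mM NaCl in 2.5 °C steps up to 60 °C.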

[2] = folding enthalpy; higher = less favourable; fluorescence melt of hairpins on a sequencing array, two-state fit; settings: sodium 0.088 M
Outline: as §1

| Sequence | Tm [1] [°C] | folding enthalpy [2] [kcal/mol] |
| --- | --- | --- |
| AGCATGAAAATGCT (((((....))))) | 50 | -22.2 |
| GGTGACGGAAACATCACC (((((.(....).))))) | 43.7 | -33.1 |
| GGATTGGGAAACCGATTC (.((.((....)).)).) | 31.6 | -19.9 |
| GCCGCCGGAAACGGCAGC ((.((((....)))).)) | 59.1 | -15.9 |
| GCTGCCGCGAAAGCGAGC (((..(((....)))))) | 57.6 | -9.35 |
| GTGAGAACGAAAGTTCAC (((..(((....)))))) | 43.9 | -18 |
| GGTAATCGAAAGATACC (((.(((....)))))) | 40.5 | -27.2 |
| GATCCCCTTTGGGATC ((((((....)))))) | 61 | -33.9 |
| GGTAGCGGAAACGCTGCC ((.((((....)))).)) | 62.5 | -37.9 |
| GTCGTCGGAAACAACGAC (((((.(....).))))) | 48.3 | -38 |
| GCGCGTGGAAACACGTGC ((.((((....)))).)) | 64.1 | -52.1 |
| GACGGCGAAAGCCACGTC ((((((....)))..))) | 49.8 | -15.3 |
| CGCCTTCGGAAACGAGCG (((..(((....)))))) | 36.3 | -13.6 |
| GGTTTCGAAAGAAACACC ((((((....)))..))) | 45.7 | -11.3 |
| GATCTCCTGTGAGATC ((((((....)))))) | 52.5 | -45.7 |
| GATCATGCGTATGATC ((((((....)))))) | 48.3 | -39 |
| GATGGCGAAAGCCTCATC ((((((....)))..))) | 30.7 | -8.85 |
| GATTGACGAAAGTCATC (((.(((....)))))) | 38.9 | -12.7 |
| GTCTCCGGAAACAGAGAC (((((.(....).))))) | 38.3 | -25.8 |
| GATGTTGGAAACAACGTC ((.((((....)))).)) | 49 | -26.4 |
| GCTGAGCGAAAGCTCCGC ((.((((....)))).)) | 57.7 | -19.7 |
| GGACTCGAAAGAGTCTCC ((((((....)))..))) | 53.3 | -10.4 |
| GGAGGGCGAAAGCCTTCC (((.(((....))).))) | 61.9 | -24.9 |

| Sequence | Tm [1] [°C] | folding enthalpy [2] [kcal/mol] |
| --- | --- | --- |
| GAGCACCGAAAGGTCCTC (((.(((....))).))) | 40.8 | -22.2 |
| GATCCGCAAGCGGATC ((((((....)))))) | 68 | -39 |
| GTCCGCTCGAAAGAGGAC (((..(((....)))))) | 47.4 | -29 |
| GATCGACAAGTCGATC ((((((....)))))) | 58.9 | -44.7 |
| GCGACCGAAAGGTAACGC ((((((....)))..))) | 51.9 | -29.6 |
| CTGCTGAAAAGCAG (((((....))))) | 58.9 | -22.2 |
| GATCCTCCAAGGATC ((((((...)))))) | 53.7 | -31.8 |
| GCGTGCCACGC ((((...)))) | 57.9 | -21.3 |
| GGATAACCGAAAGGTTCC (((..(((....)))))) | 32.4 | -14.1 |
| GCTCGTGGAAACACGAAC (.(((((....))))).) | 45.2 | -14.6 |
| GCGTGCCGAAAGGCCCGC (((.(((....))).))) | 68.9 | -21.6 |
| GCCAAGGGAAACCTTGAC (.(((((....))))).) | 39.6 | -20.6 |
| GTGAACGAAAGTTAACAC ((((((....)))..))) | 35.5 | -19.5 |
| GACTGCGAAAGCATAGTC ((((((....)))..))) | 46.9 | -19.4 |
| GTTAGCCCGAAAGGGAAC (((..(((....)))))) | 28.1 | -11.5 |
| GCGTAAACACGC ((((....)))) | 50.4 | -19.5 |
| GATCAGATGTCTGATC ((((((....)))))) | 49.7 | -41.8 |
| GATCTTCTTAAGATC ((((((...)))))) | 44.3 | -30.1 |
| GTGCTTGGAAACAGGCAC ((((.((....)).)))) | 53.4 | -41 |
| GCTTGGGGAAACCTAAGC ((((.((....)).)))) | 47.8 | -32.1 |
| GGCTAACGAAAGTTGCC (((.(((....)))))) | 54 | -30 |
| GGCAGGGCGAAAGCCGCC (((..(((....)))))) | 63.3 | -18.4 |
| GTTGTCGAAAGACTAAC ((((((....))).))) | 38 | -16.9 |

| Sequence | Tm [1] [°C] | folding enthalpy [2] [kcal/mol] |
| --- | --- | --- |
| GCCCTGCGAAAGCGAGGC (((..((....))..))) | 54.2 | -11.5 |
| GCTCTCGAAAGAGCAAGC ((((((....)))..))) | 42.9 | -12.2 |
| GTTTGCGAAAGCACAAC ((((((....))).))) | 41.1 | -17.1 |
| GGCCGAGGAAACTTGGCC ((((.((....)).)))) | 59.4 | -49.1 |
| GATCTCTCCAGAGATC ((((((....)))))) | 56.7 | -40.2 |
| GTTGAACGAAAGTTAAAC (((.(((....))).))) | 41.2 | -26.9 |
| GCTGAGCGAAAGCGTAGC (((..((....))..))) | 62 | -21.8 |
| GCGACATCTCGC ((((....)))) | 46.5 | -24.2 |
| GCCACCGAAAGGTCCGGC ((((((....)))..))) | 46.8 | -17 |
| GATCAGGTCGCTGATC ((((((....)))))) | 53.3 | -43 |
| GACATCGGAAACGACGTC (((.(((....))).))) | 43.3 | -28 |
| GCCTCAGCGAAAGCTGGC (((..(((....)))))) | 50.9 | -8.88 |
| GTCTGTGCGAAAGCAGAC (((..(((....)))))) | 46.4 | -19.5 |
| GGTGCGTCGAAAGACACC (((..(((....)))))) | 37.1 | -13 |
| GCCCAACGAAAGTTGGC (((.(((....)))))) | 57.1 | -12.8 |
| GCAGCACCGAAAGGTTGC (((..(((....)))))) | 43.9 | -14 |
| GCGACGACTCGC ((((....)))) | 45.8 | -17 |
| GCTCCCGAAAGGGCAGC ((((((....))).))) | 55.2 | -30.2 |
| GGGACTACGAAAGTACCC (((..(((....)))))) | 36.1 | -19.5 |
| GATCGCGCCTGCGATC ((((((....)))))) | 69.3 | -26.7 |
| GGGATTGGAAACAATCCC (((((((....))))))) | 60.5 | -41.9 |
| GATACACGAAAGTGGATC (((.(((....))).))) | 56.6 | -37.4 |
| GCCCCGCGAAAGCAGTGC ((.(.((....)).).)) | 34 | -11.8 |

| Sequence | Tm [1] [°C] | folding enthalpy [2] [kcal/mol] |
| --- | --- | --- |
| GGTAGGACGAAAGTCACC (((..(((....)))))) | 35.8 | -15.5 |
| GCATAGCGAAAGCCGTGC (((..((....))..))) | 39.6 | -17.5 |
| GGTATCGGAAACGATGTC (..((((....))))..) | 31.9 | -18.5 |
| GATCAGCCCCCTGATC ((((((....)))))) | 48.2 | -36.2 |
| GTGGGGGCGAAAGCCCAC (((..(((....)))))) | 65.5 | -15.1 |
| GATCAACGGCTTGATC ((((((....)))))) | 42.4 | -28.7 |
| GCACCCGGAAACAGGCGC ((.((.(....).)).)) | 32.8 | -22.3 |
| GATCTGAACTCAGATC ((((((....)))))) | 48 | -38.6 |
| GCGGCGCGAAAGCTCAGC ((.(.((....)).).)) | 56.7 | -19.2 |
| GCCACTCGAAAGAGGGC (((.(((....)))))) | 54.7 | -24.3 |
| GTGTGGCGAAAGCCCCAC (((.(((....))).))) | 51.3 | -23.5 |
| GCTTTGCGAAAGCACCGC ((..(((....)))..)) | 39.2 | -12.4 |
| GGCTGTTCGAAAGAAGCC (((..(((....)))))) | 38.2 | -20.9 |
| GGAGACGAAAGTCTTCC ((((((....))).))) | 50.9 | -18 |
| GAATAGCGAAAGCTCTTC (((.(((....))).))) | 38.7 | -19.4 |
| GATGACCGAAAGGTTATC (((.(((....))).))) | 51 | -36.2 |
| GGATACGAAAGTATCTCC ((((((....)))..))) | 46.2 | -13.3 |
| GAGTCCGAAAGGACCTC ((((((....))).))) | 54.5 | -13.2 |
| GACAGCGGAAACGCTACC (..((((....))))..) | 24.2 | -11.1 |
| GAAACCGAAAGGTAATTC ((((((....)))..))) | 27.9 | -9.6 |
| GTACGACGAAAGTCTAC (((.(((....)))))) | 37.2 | -19.7 |
| GACGGGGGAAACCCCACC (..((((....))))..) | 30.3 | -7.44 |
| GCACTCGAAAGAGCGTGC ((((((....)))..))) | 43.2 | -25.9 |
